Source: ChEMBL document CHEMBL1153433, “Design and synthesis of 2-amino-4-methylpyridine analogues as inhibitors for inducible nitric oxide synthase and in vivo evaluation of [18F]6-(2-fluoropropyl)-4-methyl-pyridin-2-amine as a potential PET tracer for inducible nitric oxide synthase” (J Med Chem, 2009)

Tested on: Kidney
Assay: Biodistribution in LPS treated C57BL/6N mouse kidney at 50 uCi/110 uL, iv administered 6 hrs […] LPS challenge measured after 2 hrs post drug dose
Type: ADME, organism-based
Details: in vivo
How it was run: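 Male C57BL/6N mice, 6-8 weeks; LPS (E. coli O127:B8) in PBS, 10 mg/kg i.v., given 6 h before tracer. HPLC-purified [18F]tracer ~50 μCi in 10% ethanol/saline i.v. via tail vein. Killed at 5 min, 30 min, 1 h or 2 h; tissues weighed and gamma-counted against diluted injectate standards. Reported as %ID/g, mean ± SD, n = 4.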

Drug uptake: 0.91 % ID/g
Compound: Cc1cc(N)nc(CC(C)[18F])c1 (stereo unspecified)
